The sample as a whole holds a higher share of hits than the screen did.
VLA-4 inh: inhibition in human VLA-4 binding assay, primary screen, VLA-4 allosteric modulator project, MLPCN library, flow cytometry, VLA-4 expressing cells; ligand binding flow cytometry; AID 2557, 2010; 330,000 compounds, 0.2% hits; inhibition, % (about 7 µM as worked out from the volumes in the protocol); in the data active = inhibition above about 50%
Target sequence (P13612 whole entry, looked up): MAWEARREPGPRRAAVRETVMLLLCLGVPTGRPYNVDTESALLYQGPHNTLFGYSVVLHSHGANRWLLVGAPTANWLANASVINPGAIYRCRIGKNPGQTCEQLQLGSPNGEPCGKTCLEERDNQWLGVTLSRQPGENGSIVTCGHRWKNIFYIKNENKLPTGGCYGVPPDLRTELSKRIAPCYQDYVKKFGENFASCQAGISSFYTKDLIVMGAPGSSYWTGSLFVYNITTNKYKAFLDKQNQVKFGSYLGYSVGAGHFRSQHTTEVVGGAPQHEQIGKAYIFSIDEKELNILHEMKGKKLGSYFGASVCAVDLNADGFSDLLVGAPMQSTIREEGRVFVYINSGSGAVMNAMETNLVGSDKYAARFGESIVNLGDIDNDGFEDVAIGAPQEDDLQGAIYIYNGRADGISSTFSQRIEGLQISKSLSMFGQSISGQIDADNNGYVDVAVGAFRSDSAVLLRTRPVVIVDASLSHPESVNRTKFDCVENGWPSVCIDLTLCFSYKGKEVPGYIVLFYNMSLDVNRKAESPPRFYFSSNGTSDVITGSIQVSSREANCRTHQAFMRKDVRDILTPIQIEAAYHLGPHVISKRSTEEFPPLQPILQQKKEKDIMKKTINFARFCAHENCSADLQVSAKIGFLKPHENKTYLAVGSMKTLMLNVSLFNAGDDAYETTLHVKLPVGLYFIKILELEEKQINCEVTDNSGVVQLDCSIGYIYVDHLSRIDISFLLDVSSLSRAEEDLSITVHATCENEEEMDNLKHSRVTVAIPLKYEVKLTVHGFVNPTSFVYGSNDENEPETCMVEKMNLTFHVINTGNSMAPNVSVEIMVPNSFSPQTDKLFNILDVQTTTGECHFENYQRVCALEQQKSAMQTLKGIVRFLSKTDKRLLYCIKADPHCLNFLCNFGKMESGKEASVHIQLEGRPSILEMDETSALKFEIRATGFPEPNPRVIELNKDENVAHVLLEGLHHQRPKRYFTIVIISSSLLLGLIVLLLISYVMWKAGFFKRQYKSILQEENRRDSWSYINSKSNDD
CHOP UPR activ: activators of apoptotic CHOP UPR arm, primary screen, cell-based, CHO-CHOP luciferase reporter, luminescence, uHTS | UPR activation; percent of tunicamycin response over DMSO baseline | activation, % at 10 µM | 330,000 compounds, 0.34% hits | AID 449763, 2010;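 active = at 10 µM dose, activation of 40% or more, normalized to positive control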;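 note: 100% = tunicamycin at 10 µg/mL and 0% = DMSO alone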
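Evaluation: % reporter activation, DMSO baseline versus tunicamycin full activation; System: CHO-CHOP luciferase reporter cell line; Input: 500 cells/well; Incubation: 6 h compound treatment, 37 °C; Measured by: Steady-Glo luciferase luminescence; Dosing: one dose, 10 µM in 0.5% DMSO; Buffer or medium: F12 medium, 10% FBS; Benchmarks: positive tunicamycin 10 µg/mL, negative DMSO alone.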
XBP1 UPR activ: activators of adaptive XBP1 UPR arm, primary screen, cell-based, CHO-XBP1 luciferase reporter, luminescence, uHTS; 330,000 compounds, 0.33% hits; activation, % at 20 µM; AID 463104, 2010; IRE1-XBP1 UPR activation; percent of tunicamycin response, DMSO as zero;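 active = versus positive control, 20 µM dose yields 30% or more activation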;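 note: 100% = tunicamycin at 10 µg/mL and 0% = DMSO only wells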
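Assay system: CHO-XBP1 luciferase reporter cells; Schedule: 6 h treatment, 37 °C; Detection: glow luminescence from Steady-Glo reagent; Benchmarks: high control tunicamycin 10 µg/mL final, low control DMSO vehicle only.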
B2AR ag: beta2AR agonists driving receptor internalization, primary screen, cell-based, FAP fluorogen, flow cytometry. Am2.2-beta2AR cells. response, % (no concentration beside the values). 340,000 compounds, 0.43% hits;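 active = response above a set limit, near 3 SD of response in nonfluorescent compounds, cut at about 42% in these data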
CHOP inhibitor: inhibitors of CHOP promoter induction, primary screen, cell-based, unfolded protein response, luciferase reporter. 220,000 compounds, 3.8% hits. AID 2732, 2010. CHO-K1 CHOP-promoter luciferase, tunicamycin-induced, 15-18 h. inhibition, % at 10 µM;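 active = compounds that reduced the stress-induced luciferase reporter signal by more than about 70% of percent inhibition, limit read from the data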;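 note: 0% = tunicamycin plus vehicle and 100% = wells without tunicamycin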
VLA-4 mod pick: retest of VLA-4 allosteric modulators, confirmation, cell-based, cherry-picked plates, U937, HUTS-21 LIBS antibody; inhibition, % at 6.7 µM; shares compounds with VLA-4 inh; U937 cells, HUTS-21 LIBS mAb binding, flow cytometry; LDV ligand present at threefold Kd; 1,300 compounds, 2% hits; in the data active = inhibition above about 40%;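 note: 0% = ligand without compound and 100% = no ligand background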
The depositor's hits bear a star; / = no result shown.

SMILES	VLA-4 inh	CHOP UPR activ	XBP1 UPR activ	B2AR ag	CHOP inhibitor	VLA-4 mod pick
CC(=O)Nc1ccc(OCC(O)Cn2cncn2)cc1 (stereo unspecified)	-2	0	-3	-4	/	/
CCOC(=O)c1cnc(-n2nc(C)cc2C)nc1Nc1ccc(C)cc1	/	/	/	-13	-15	/
O=C(c1cccc(S(=O)(=O)NCc2ccccc2)c1)N1CCCC(C(F)(F)F)C1 (stereo unspecified)	4	-1	1	-3	/	/
COc1ccc(Cl)cc1NC(=O)CCn1c(=O)oc2ccccc21	-4	1	-1	5	/	/
Cc1ccnc(NC(=O)CSc2nnc3c(n2)[nH]c2ccccc23)c1	3	2	2	/	44	/
COC(=O)c1ccncc1C(=O)Nc1ccc(Oc2ncc(C(F)(F)F)cc2Cl)cc1	50*	0	-5	-2	/	-19
O=C(CCSc1ccccc1)NC1CCCCCC1	5	6	-1	-5	12	/
Cc1[nH]c2ccccc2c1/C=N/NC(=O)c1ccccc1	45	1	10	-1	/	-7
CC(OC(=O)c1ccccc1O)C(=O)Nc1cccc(Cl)c1 (stereo unspecified)	6	-2	-3	9	42	1
COc1ccccc1N1CCN(C(=O)CCCn2c(=O)[nH]c3ccsc3c2=O)CC1	24	3	-5	-7	24	/
CC(C)C(OC(=O)c1nsc(Cl)c1Cl)C(=O)NC1CCCCC1 (stereo unspecified)	-1	3	-7	4	/	/
O=Cc1cnc(N2CCN(c3ccccc3)CC2)s1	52*	2	-2	3	-10	1
CCC(c1nnc(SCC(=O)Nc2ccc(C(=O)N(C)C)cc2)n1Cc1ccccc1)N(C)C (stereo unspecified)	0	2	-6	-5	/	/
COc1ccccc1N1CCN(C(=O)c2ccc3[nH]c(C)c(C)c3c2)CC1	50*	-2	1	20	/	26
Cn1c(CSCc2ccc(Cl)cc2)nnc1SCC(=O)Nc1nccs1	3	-2	-1	3	33	/
O=C(CN1c2ccccc2S(=O)(=O)c2ccccc21)Nc1ccccc1F	16	3	0	-2	/	/
O=C(CNC(=O)C1COc2ccccc2O1)N/N=C\c1ccc(Cl)cc1 (stereo unspecified)	-4	1	0	-3	-2	/
CC(C)N(Cc1ccccc1)C(=O)COC(=O)c1ccc(S(=O)(=O)N2CCOCC2)cc1	0	0	-3	-3	/	/
O=C(/C=C/c1cn(-c2ccccc2)nc1-c1cccnc1)N1CCCC1	/	/	/	-39	-26	/
COc1ccc(C(=O)Nc2ccccc2C(=O)NC(Cc2ccc(O)cc2)C(=O)NNC(=O)c2ccncc2)cc1 (stereo unspecified)	56*	0	-1	-8	-5	1
C=CC[n+]1c(C)csc1Nc1ccc(C)cc1	52*	2	1	-10	-8	0
COc1ccc(OC)c(N(CC(=O)Nc2cccnc2)S(=O)(=O)c2ccccc2)c1	63*	-1	-1	-16	27	0
c1ccc(-c2cc3cc4c(cc3cn2)OCO4)cc1	-11	2	1	-8	/	/
O=c1[nH]cnc2c1cnn2Cc1ccccc1Cl	9	0	-5	-2	/	/
CCOC(=O)[C@H]1[C@H]2COc3ccc(Br)cc3[C@H]2N2C(=O)CN(Cc3ccc(C)cc3)C(=O)[C@@]12C	/	/	/	9	/	/
SMILES	VLA-4 inh	CHOP UPR activ	XBP1 UPR activ	B2AR ag	CHOP inhibitor	VLA-4 mod pick
CCCCCCCCCCCCCCCC(=O)NCCO	-7	1	-3	-7	9	/
O=C(c1cc(-c2ccccn2)nc2c(Cl)cccc12)N1CCN(C(=O)C2CCCO2)CC1 (stereo unspecified)	1	0	-3	4	7	0
O=C(NCCCNc1ccc(C(F)(F)F)cc1[N+](=O)[O-])c1cc(F)c(F)cc1Cl	94*	-3	-2	1	-2	12
CN(C)c1ccc(NC2=C(Cl)C(=O)c3ccccc3C2=O)cc1	19	26	0	19	95*	/
CC(C)c1ccc2[nH]c(O)c(N=NC(=S)NCCc3ccccc3)c2c1	-20	-2	-2	11	34	/
COc1cccc(C(=O)OCC(=O)Nc2ccc(N3CCOCC3)cc2)c1	-56	0	-1	7	/	/
O=C(CSc1nc2ccccc2[nH]1)N1CCCCC1	12	5	0	-7	-28	/
Cc1ccc(S(=O)(=O)Oc2ccc(/C=N/N=C3/NC(=O)C(CC(=O)O)S3)cc2)cc1[N+](=O)[O-] (stereo unspecified)	-8	0	-2	-1	/	/
CCOc1ccc(CN(CCO)CCO)cc1[N+](=O)[O-]	90*	-2	-3	-2	-6	2
O=C1CCN(CCCc2ccccc2)CCN1[C@H](CO)Cc1ccccc1	54*	1	0	-2	/	0
O=C(CSc1nnc(COc2ccccc2)o1)Nc1ccc(F)cc1	-2	2	-4	3	/	/
COc1cccc(-c2ccc(C#N)c(OC(=O)c3c(Cl)cccc3Cl)n2)c1	1	1	-4	8	36	/
CN(C)/C=C/c1onc(-c2c(Cl)cccc2Cl)c1C#N	-12	0	1	4	13	/
COc1ccc(OC)c(C(=O)COC(=O)CNC(=O)C2CCCCC2)c1	60*	1	-2	9	5	-8
Cc1cc(=O)[nH]c2cc(O)ccc12	6	-2	-1	-3	26	/
COc1cccc(NC(=O)COC(=O)c2ccccc2C(=O)N(C)c2ccccc2)c1	11	-3	-4	-2	/	/
O=S(=O)(NC12CC3CC(CC(C3)C1)C2)c1ccc(F)cc1	11	-2	0	8	72*	/
CN1CCN(C(=O)CC2(CC(=O)O)CCCC2)CC1	-7	1	0	-4	1	/
COC(=O)CSc1nnc(-c2sc3ccccc3c2Cl)o1	8	-6	-3	2	70*	/
CCN=C1SC(CC(=O)Nc2ccc(N3CCOCC3)cc2)C(=O)N1CC (stereo unspecified)	12	2	4	0	12	/
C[C@H](CO)N1C[C@H](C)[C@@H](CN(C)C(=O)Nc2ccc3c(c2)OCO3)Oc2c(NC(=O)Cc3ccccc3)cccc2C1=O	-8	1	-3	-9	/	/

Screens from PubChem BioAssay.
